{"data": "Measured values collected from several papers", "target": "TGF-beta receptor type-1 (TGFBR1, Homo sapiens, UniProt P36897)", "Sequence (P36897 1-503, as in one of the studies)": "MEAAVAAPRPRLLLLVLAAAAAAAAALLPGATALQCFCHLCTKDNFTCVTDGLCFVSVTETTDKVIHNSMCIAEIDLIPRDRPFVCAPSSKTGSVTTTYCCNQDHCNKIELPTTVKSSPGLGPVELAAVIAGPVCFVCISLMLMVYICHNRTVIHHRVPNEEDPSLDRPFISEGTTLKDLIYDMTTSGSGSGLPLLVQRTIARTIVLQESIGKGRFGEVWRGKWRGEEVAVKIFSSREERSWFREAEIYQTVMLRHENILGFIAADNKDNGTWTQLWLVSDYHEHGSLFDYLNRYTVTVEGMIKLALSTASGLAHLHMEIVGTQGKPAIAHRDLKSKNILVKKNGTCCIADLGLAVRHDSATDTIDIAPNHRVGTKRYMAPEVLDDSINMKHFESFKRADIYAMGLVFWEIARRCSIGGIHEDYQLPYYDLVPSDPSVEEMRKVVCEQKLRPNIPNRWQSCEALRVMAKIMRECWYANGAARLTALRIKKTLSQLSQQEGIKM"}
{"Structure (SMILES)": "O=C(Nc1cnn(-c2csc(C(=O)NC3COC3)c2)c1)Nc1c(F)cccc1Cl", "test": "enzyme activity, inhibitor", "conditions": "5 µM", "endpoint": "remaining activity", "result": "97.4%"}
{"Structure (SMILES)": "Cc1cnc(NC2CCOCC2)nc1-n1cnc(C(=O)NC(CN)c2cc(F)cc(Cl)c2)c1 (stereo not shown)", "test": "enzyme activity, inhibitor, radiometric", "conditions": "1 µM", "endpoint": "remaining activity", "result": "98%"}
{"Structure (SMILES)": "CCN(CC)c1ccc(C2=NNC(=O)CC2C)cc1[N+](=O)[O-] (stereo not shown)", "test": "enzyme activity, inhibitor", "conditions": "10 µM", "endpoint": "remaining activity", "result": "89%"}
{"Structure (SMILES)": "Cc1ccc(NC(=O)c2ccc(C)c(C(F)(F)F)c2)cc1C#Cc1nn(C2CCC(O)CC2)c2ncnc(N)c12 (stereo not shown)", "test": "cell-free assay", "conditions": "10 µM", "endpoint": "remaining signal", "result": "105%"}
{"Structure (SMILES)": "COc1cc(-c2cc(-c3ccc(N4CCNCC4)cc3)cnc2C)cc(OC)c1OC", "test": "enzyme activity, inhibitor", "conditions": "1 µM", "endpoint": "inhibition", "result": "32%"}
{"Structure (SMILES)": "CC(=O)C1=C(C)N(c2cccc(C(F)(F)F)c2)C(=O)N[C@@H]1c1ccc(C#N)nc1", "test": "cell-free assay, competition with immobilised ligand", "conditions": "1 µM", "endpoint": "remaining binding", "result": "99.2%"}
{"Structure (SMILES)": "COc1cccc(F)c1Cn1cnc(-c2ccc(F)cc2)c1-c1ccncc1", "test": "cell-free assay, TR-FRET", "conditions": "1 µM", "endpoint": "inhibition", "result": "20%"}
{"Structure (SMILES)": "CC(C)(C)c1nc2c(s1)c1nc(N)ncc1c1ccc(NS(=O)(=O)c3c(F)cccc3F)c(F)c12", "test": "enzyme activity, inhibitor, radiometric", "conditions": "1 µM", "endpoint": "remaining activity", "result": "102%"}
{"Structure (SMILES)": "O=C(O)c1cc(-c2ccc(C3CCNCC3)cc2)c2ccc(-c3ccc(C(F)(F)F)cc3)cc2c1", "test": "cell-free assay, competition with immobilised ligand", "conditions": "1 µM", "endpoint": "remaining binding", "result": "81%"}
{"Structure (SMILES)": "Fc1ccc(-c2ncn(C3=CCCCC3)c2-c2ccncc2)cc1", "test": "cell-free assay, TR-FRET", "conditions": "1 µM", "endpoint": "inhibition", "result": "19%"}
{"Structure (SMILES)": "O=C(NS(=O)(=O)c1ccc(NCC2CCOCC2)c([N+](=O)[O-])c1)c1ccc(N2CCN(Cc3ccc(C(F)(F)F)cc3-c3ccc(Cl)cc3)CC2)cc1Oc1cnc2[nH]ccc2c1", "test": "cell-free assay, competition with immobilised ligand", "conditions": "1 µM", "endpoint": "remaining binding", "result": "93%"}
{"Structure (SMILES)": "Nc1ncnc2occ(-c3ccc(NC(=O)Nc4cc(C(F)(F)F)ccc4F)cc3)c12", "test": "cell-free assay", "conditions": "20 µM", "endpoint": "remaining signal", "result": "52%"}
{"Structure (SMILES)": "CS(=O)(=O)Nc1cccc(-c2csc(NC(=O)CSc3nc4nccnc4c(=O)n3CCc3ccccc3)n2)c1", "test": "enzyme activity, inhibitor", "conditions": "10 µM", "endpoint": "inhibition", "result": "5%"}
{"Structure (SMILES)": "CO[C@@H](C)c1c(Nc2ccc([C@@H](N(C)C(=O)C3CCS(=O)(=O)CC3)C(F)(F)F)cc2)cnc2cc(Cl)nn12", "test": "cell-free assay, competition with immobilised ligand", "conditions": "1 µM", "endpoint": "remaining binding", "result": "95%"}
{"Structure (SMILES)": "Cc1ccc(NC(=O)c2ccc(CN3CCN(C)CC3)cc2)cc1Nc1nc(-c2cccnc2)cs1", "test": "cell-free assay", "conditions": "0.5 µM", "endpoint": "remaining signal", "result": "98.5%"}
{"Structure (SMILES)": "COc1ccc2c(c1)O[C@@H](c1ccc(OC)c(OC)c1)C[C@H]2NC(=O)C1(c2ccc3c(c2)OC(F)(F)O3)CC1", "test": "cell-free assay, competition with immobilised ligand", "conditions": "1 µM", "endpoint": "remaining binding", "result": "100%"}
{"Structure (SMILES)": "Fc1ccc(-c2ncn(-c3ccc(-c4ccccc4)cc3)c2-c2ccncc2)cc1", "test": "cell-free assay, TR-FRET", "conditions": "1 µM", "endpoint": "inhibition", "result": "15%"}
{"Structure (SMILES)": "c1ccc(-c2[nH]ncc2-c2ccnc3ccccc23)nc1", "test": "cell-free assay", "conditions": "0.5 µM", "endpoint": "remaining signal", "result": "41.6%"}
{"Structure (SMILES)": "Fc1ccc(-c2c(-c3ccncc3)ncn2-c2ccccc2)cc1", "test": "cell-free assay, TR-FRET", "conditions": "1 µM", "endpoint": "inhibition", "result": "21%"}
{"Structure (SMILES)": "CN(C)c1ncnc(-c2ccc3nc(Nc4cc(CN5CCN(C(=O)CC(F)(F)F)CC5)ccn4)[nH]c3c2)c1Cl", "test": "cell-free assay, competition with immobilised ligand", "conditions": "1 µM", "endpoint": "remaining binding", "result": "100%"}
{"Structure (SMILES)": "COc1cccc(F)c1Cn1cnc(-c2ccncc2)c1-c1ccc(F)cc1", "test": "cell-free assay, TR-FRET", "conditions": "1 µM", "endpoint": "inhibition", "result": "19%"}
{"Structure (SMILES)": "Cc1cccc(-c2[nH]c(C(C)(C)C)nc2-c2ccc3c(c2)OCO3)n1", "test": "cell-free assay", "conditions": "0.5 µM", "endpoint": "remaining signal", "result": "35.8%"}
{"Structure (SMILES)": "CCOc1cc(-c2nncn2C)ccc1Nc1ncc2cc(C)nc(NCC(C)(C)C)c2n1", "test": "cell-free assay, TR-FRET", "conditions": "1 µM", "endpoint": "inhibition", "result": "≤ 15%"}
{"Structure (SMILES)": "Cc1cc(NC(=O)c2cccc3cc(-c4cccc5[nH]nc(N)c45)ccc23)ccc1F", "test": "enzyme activity, inhibitor", "conditions": "0.1 µM", "endpoint": "activity vs control", "result": "120%"}
{"Structure (SMILES)": "O=C1Nc2ccc(Cl)cc2C1=Cc1cc(Cl)c(O)c(Cl)c1", "test": "cell-free assay", "conditions": "0.5 µM", "endpoint": "remaining signal", "result": "102%"}
{"Structure (SMILES)": "CO[C@H]1CC[C@H](CNc2ccc(S(=O)(=O)NC(=O)c3ccc(N4CCN(CC5=C(c6ccc(Cl)cc6)CC(C)(C)CC5)CC4)cc3Oc3cnc4[nH]ccc4c3)cc2[N+](=O)[O-])CC1", "test": "cell-free assay, competition with immobilised ligand", "conditions": "1 µM", "endpoint": "remaining binding", "result": "84%"}
{"Structure (SMILES)": "O=C1NC(=O)c2cc(Nc3ccc(F)cc3)c(Nc3ccc(F)cc3)cc21", "test": "cell-free assay", "conditions": "0.5 µM", "endpoint": "remaining signal", "result": "98.1%"}
{"Structure (SMILES)": "CN(C)C(=O)Cn1cc(-c2nc(C3(c4ccc(-c5cnc(N)nc5)cc4)CC3)no2)cn1", "test": "cell-free assay, competition with immobilised ligand", "conditions": "1 µM", "endpoint": "remaining binding", "result": "97%"}
